Legend:
MDA-MB-231 = experiment: Cytotoxicity against triple-negative human MDA-MB-231 cells assessed as redution in cell viability incubated for 72 hrs by SRB assay; format: functional, cell-based; conditions: MDA-MB-231, 72 h
In short: (§1)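 Breast tumour lines from ATCC, each in its own medium with 10% FBS: SKBR-3 (HER2+) in McCoy's 5A; MCF-7 (ER+) in MEM plus 0.01 mg/mL human recombinant insulin; MDA-MB-231 (triple-negative) in DMEM. Cells were kept at 37°C, 5% CO2, humidified. Compounds were tested on 1x10^4 cells/well by sulforhodamine B assay. IC50 came from a nonlinear fit of log concentration vs normalized response (variable slope).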

[1] = Selectivity index, ratio of IC50 for human HGF cells to IC50 for SKBR3 cells; format: toxicity; conditions: HGF cells versus SKBR3 cells, read-out: Ratio IC50
[2] = Cytotoxicity against human HGF cells assessed as redution in cell viability incubated for 72 hrs by SRB assay; format: cell-based
In short: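 Non-tumour human HGF cells were obtained under UFSC ethics approval 021/2009 and kept at 37°C, 5% CO2, humidified, with 10% FBS. Compounds were tested on 1x10^4 cells/well by sulforhodamine B assay. IC50 came from a nonlinear variable-slope fit of log concentration vs normalized response.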

SK-BR-3 = experiment: Cytotoxicity against HER2-positive human SKBR3 cells assessed as redution in cell viability incubated for 72 hrs by SRB assay; format: functional, cell-based; conditions: SK-BR-3, 72 h
MCF7 = experiment: Cytotoxicity against ER-positive human MCF7 cells assessed as redution in cell viability incubated for 72 hrs by SRB assay; format: functional, cell-based; conditions: MCF7, 72 h; in short: as §1
[3] = Selectivity index, ratio of IC50 for human HGF cells to IC50 for MDA-MB-231 cells; format: toxicity; conditions: HGF cells versus MDA-MB-231 cells, read-out: Ratio IC50
[4] = Selectivity index, ratio of IC50 for human HGF cells to IC50 for MCF7 cells; format: toxicity; conditions: HGF cells versus MCF7 cells, read-out: Ratio IC50

SMILES | IC50 (MDA-MB-231) [µM] | selectivity ratio [1] | IC50 [2] [µM] | IC50 (SK-BR-3) [µM] | IC50 (MCF7) [µM] | selectivity ratio [3] | selectivity ratio [4]
CC(=O)OC[C@H]1O[C@@H](n2cc(COC3=CC(=O)c4ccccc4C3=O)nn2)[C@H](OC(C)=O)[C@@H](OC(C)=O)[C@@H]1OC(C)=O | 14 | 22 | 17.7 | 0.78 | 3.33 |  | 
CC(=O)OC[C@H]1O[C@@H](OC2=CC(=O)c3ccccc3C2=O)[C@H](OC(C)=O)[C@@H](OC(C)=O)[C@H]1OC(C)=O | 13.3 |  | 34.6 | 8.86 | 13.6 |  | 
CC(=O)OC[C@H]1O[C@H](OC2=CC(=O)c3ccccc3C2=O)[C@H](OC(C)=O)[C@@H](OC(C)=O)[C@@H]1OC(C)=O | 8.29 |  | 20.2 | 2.11 | 3.52 |  | 
CC(=O)N[C@H]1[C@@H](OC2=CC(=O)c3ccccc3C2=O)O[C@H](COC(C)=O)[C@@H](OC(C)=O)[C@@H]1OC(C)=O | 19.8 |  | 40.2 | 3.41 | 6.59 |  | 
CC(=O)OC[C@H]1O[C@H](OC2=CC(=O)c3ccccc3C2=O)[C@H](OC(C)=O)[C@@H](OC(C)=O)[C@H]1OC(C)=O | 9.18 |  | 35.7 | 2.51 | 4.58 | 4 | 8
O=C1C=C(OCc2cn([C@@H]3O[C@H](CO)[C@H](O)[C@H](O)[C@H]3O)nn2)C(=O)c2ccccc21 | > 50 |  | > 50 | > 50 | > 50 |  | 
CC(=O)OC[C@H]1O[C@@H](n2cc(COC3=CC(=O)c4ccccc4C3=O)nn2)[C@H](OC(C)=O)[C@@H](OC(C)=O)[C@H]1OC(C)=O | 16.7 | 22 | 27.6 | 1.27 | 4.22 |  | 
CC(=O)N[C@@H]1[C@@H](O)[C@H](O)[C@@H](CO)O[C@H]1n1cc(COC2=CC(=O)c3ccccc3C2=O)nn1 | > 50 |  | > 50 | > 50 | > 50 |  | 
CC(=O)O[C@H]1[C@H](OC(C)=O)[C@H](OC2=CC(=O)c3ccccc3C2=O)O[C@@H](C)[C@H]1OC(C)=O | 18.2 |  | 19.8 | 9.52 | 11 |  | 
CC(=O)O[C@@H]1[C@H](OC(C)=O)[C@H](C)O[C@H](n2cc(COC3=CC(=O)c4ccccc4C3=O)nn2)[C@H]1OC(C)=O | 23.4 |  | 38.1 | 3.32 | 9.74 |  | 
CC(=O)N[C@H]1[C@H](OC2=CC(=O)c3ccccc3C2=O)O[C@H](COC(C)=O)[C@@H](OC(C)=O)[C@@H]1OC(C)=O | 27.6 |  | > 50 | 8.3 | 16.3 |  | 
O=C1C=C(OCc2cn([C@@H]3O[C@H](CO)[C@@H](O)[C@H](O)[C@H]3O)nn2)C(=O)c2ccccc21 | > 50 |  | > 50 | 34.7 | 38.9 |  | 
CC(=O)O[C@H]1[C@H](OC(C)=O)[C@@H](OC2=CC(=O)c3ccccc3C2=O)O[C@@H](C)[C@H]1OC(C)=O | 8.65 |  | > 50 | 2.41 | 5.02 |  | 
C[C@@H]1O[C@H](n2cc(COC3=CC(=O)c4ccccc4C3=O)nn2)[C@@H](O)[C@H](O)[C@@H]1O | > 50 |  | > 50 | > 50 | > 50 |  | 
CC(=O)OC[C@H]1O[C@@H](OC2=CC(=O)c3ccccc3C2=O)[C@H](OC(C)=O)[C@@H](OC(C)=O)[C@@H]1OC(C)=O | 12.6 |  | 19.1 | 2.96 | 4.76 |  | 
CC(=O)N[C@@H]1[C@@H](OC(C)=O)[C@H](OC(C)=O)[C@@H](COC(C)=O)O[C@H]1n1cc(COC2=CC(=O)c3ccccc3C2=O)nn1 | > 50 |  | > 50 | 17 | 28.9 |  | 
COc1cccc2c1C(=O)c1c(O)c3c(c(O)c1C2=O)C[C@@](O)(C(=O)CO)C[C@@H]3O[C@H]1C[C@H](N)[C@H](O)[C@H](C)O1 [DOXORUBICIN] |  |  | > 50 |  | 0.38 |  | 
O=C1C=C(O)C(=O)c2ccccc21 [LAWSONE] | > 50 |  | > 50 | > 50 | > 50 |  | 

From ChEMBL document CHEMBL4602630, “Synthesis and cytotoxicity evaluation of glycosidic derivatives of lawsone against breast cancer cell lines” (Bioorg Med Chem Lett, 2020)
